Data from ChEMBL document CHEMBL3286298 (Eur J Med Chem, 2014).

Columns and labels:
[1] = Cmax in Kunming mouse brain at 48 mmol/g, iv administered as single dose by HPLC analysis; type: ADME, organism-based; set-up: dose 48 mmol/g, route intravenous
[2] = Mean residence time in Kunming mouse blood at 48 mmol/g, iv administered as single dose by HPLC analysis; type: ADME, organism-based
[3] = test system: Brain; assay: AUC (0 to t) in Kunming mouse brain at 48 mmol/g, iv administered as single dose by HPLC analysis; type: ADME, organism-based; details: in vivo
[4] = Cmax in Kunming mouse blood at 48 mmol/g, iv administered as single dose by HPLC analysis; type: ADME, organism-based; set-up: dose 48 mmol/g, route intravenous
[5] = Tmax in Kunming mouse blood at 48 mmol/g, iv administered as single dose by HPLC analysis; type: ADME, organism-based
[6] = Tmax in Kunming mouse brain at 48 mmol/g, iv administered as single dose by HPLC analysis; type: ADME, organism-based
[7] = AUC (0 to t) in Kunming mouse blood at 48 mmol/g, iv administered as single dose by HPLC analysis; type: ADME, organism-based
[8] = test system: Brain; assay: Drug uptake in Kunming mouse brain […] iv ibuprofen administered as single dose by HPLC analysis relative to ibuprofen; type: ADME, organism-based; details: in vivo
[9] = Metabolic stability in mouse plasma assessed as first order rate constant of disappearance of drug by HPLC analysis; type: ADME, cell-free
Method in brief: (§1)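 Incubation in mouse plasma extract or brain homogenate at 37 °C; remaining compound measured by HPLC (UV 219 nm). Pseudo-first-order Kdisapp from linear regression of ln peak area against time in minutes; half-life derived from it.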

[10] = Chemical stability of compound in phosphate buffer assessed as first order rate constant of disappearance of drug at pH 7.88 by HPLC analysis; type: physicochemical
Method in brief: (§2)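 Methanol solution of compound mixed into 4 ml phosphate buffer (pH 2.21, 5.86, 7.33 or 7.88), held at 37 °C; samples taken at 0, 1, 3, 6, 12, 24 h and analysed by reverse-phase HPLC (methanol/water 70:30, pH 2.86, UV 219 nm). Pseudo-first-order Kdisapp from linear regression of ln peak area against time in hours; t1/2 derived from it.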

[11] = Chemical stability of compound in phosphate buffer assessed as half life at pH 7.88 by HPLC analysis; type: physicochemical; method in brief: as §2
[12] = Chemical stability of compound in phosphate buffer assessed as half life at pH 7.33 by HPLC analysis; type: physicochemical; method in brief: as §2
[13] = Chemical stability of compound in phosphate buffer assessed as first order rate constant of disappearance of drug at pH 7.33 by HPLC analysis; type: physicochemical; method in brief: as §2
[14] = Chemical stability of compound in phosphate buffer assessed as first order rate constant of disappearance of drug at pH 5.86 by HPLC analysis; type: physicochemical; method in brief: as §2
[15] = test system: Brain; assay: Metabolic stability in mouse brain assessed as first order rate constant of disappearance of drug by HPLC analysis; type: ADME, tissue-based; method in brief: as §1
[16] = Chemical stability of compound in phosphate buffer assessed as first order rate constant of disappearance of drug at pH 2.21 by HPLC analysis; type: physicochemical; method in brief: as §2
[17] = test system: Brain; assay: Drug uptake in Kunming mouse brain assessed as concentration efficiency […] iv ibuprofen administered as single dose by HPLC analysis relative to ibuprofen; type: ADME, organism-based; details: in vivo
[18] = Metabolic stability in mouse plasma assessed as compound half life by HPLC analysis; type: ADME, cell-free; method in brief: as §1
[19] = test system: Brain; assay: AUC (0 to t) in Kunming mouse brain […] iv ibuprofen administered as single dose by HPLC analysis; type: ADME, organism-based; details: in vivo
[20] = Metabolic stability in mouse brain assessed as compound half life by HPLC analysis; type: ADME, tissue-based; method in brief: as §1
[21] = Chemical stability of compound in phosphate buffer assessed as half life at pH 5.86 by HPLC analysis; type: physicochemical; method in brief: as §2
[22] = Chemical stability of compound in phosphate buffer assessed as half life at pH 2.21 by HPLC analysis; type: physicochemical; method in brief: as §2

| Ratio [8] | k el [9] [s⁻¹] | K [10] [×10⁻² /hr] | half-life [11] [h] | half-life [12] [h] | K [13] [×10⁻² /hr] | K [14] [×10⁻² /hr] | K [15] [×10⁻² /min] | K [16] [×10⁻² /hr] | Ratio [17] | half-life [18] [h] | AUCt [19] [µg·min/g] | half-life [20] [h] | half-life [21] [h] | half-life [22] [h] | SMILES | further results |
| --- | --- | --- | --- | --- | --- | --- | --- | --- | --- | --- | --- | --- | --- | --- | --- | --- |
|  |  |  |  |  |  |  |  |  |  |  |  |  |  |  | CC(C)Cc1ccc(C(C)C(=O)O)cc1 (configuration not stated) [IBUPROFEN] | Cmax [1]: 10700 ng/g; MRT [2]: 78.9 h; AUCt [3]: 1856.215 µg·min/g; Cmax [4]: 28400 ng/mL; Tmax [5]: 6.67 min; Tmax [6]: 0.417 h; AUC(0-t) [7]: 56800 ng·h/mL |
| 2.254 | 0.000225 | 7.15 | 9.7 | 16.1 | 4.3 | 3.36 | 4.16 | 1.61 | 4.194 | 0.857 | 4183.3895 | 0.278 | 20.6 | 43 | CC(C)Cc1ccc(C(C)C(=O)OC(CO)C2OC(=O)C(O)=C2O)cc1 (configuration not stated) |  |
| 3.516 | 0.000262 | 8.65 | 8.1 | 12.4 | 5.58 | 3.66 | 2.48 | 1.76 | 4.965 | 0.737 | 6526.7422 | 0.465 | 18.9 | 39.5 | CC(C)Cc1ccc(C(C)C(=O)OCC(OC(=O)C(C)c2ccc(CC(C)C)cc2)C2OC(=O)C(O)=C2O)cc1 (configuration not stated) |  |
| 4.072 | 0.000307 | 6.87 | 10.1 | 16.2 | 4.27 | 2.89 | 5.46 | 1.29 | 7.461 | 0.463 | 7557.692 | 0.212 | 23.9 | 53.9 | C/C(=C(\CCOC(=O)C(C)c1ccc(CC(C)C)cc1)SSCc1ccccc1)N(C=O)CC(=O)OCC(OC(=O)C(C)c1ccc(CC(C)C)cc1)C1OC(=O)C(O)=C1O (configuration not stated) |  |
| 2.03 | 0.000248 | 8.42 | 8.2 | 14.8 | 4.67 | 3.76 | 3.46 | 1.73 | 2.619 | 0.777 | 3767.9842 | 0.335 | 18.4 | 40.1 | CC(C)Cc1ccc(C(C)C(=O)OCC(O)C2OC(=O)C(O)=C2O)cc1 (configuration not stated) |  |
